From ChEMBL document CHEMBL1150363, “Synthesis, ligand-receptor modeling studies and pharmacological evaluation of novel 4-modified-2-aryl-1,2,4-triazolo[4,3-a]quinoxalin-1-one derivatives as potent and selective human A3 adenosine receptor antagonists” (Bioorg Med Chem, 2008)

Tests used:
Bos taurus = species on record: Bos taurus; assay: Displacement of [3H]CGS21680 from adenosine A2A receptor in bovine brain membrane at 10 uM; assay type: cell membranes
Procedure, shortened: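 Bovine striatal membranes, [3H]CGS 21680 (Kd 14 nM). Five displacer concentrations in triplicate, non-linear regression IC50, Cheng-Prusoff Ki, four assays. Single-point data are % inhibition at 10 µM.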

[1] = target: T1, Adenosine receptor A1 (Bos taurus) (UniProt P28190); assay: Displacement of [125I]DPCPX from adenosine A1 receptor in bovine brain membrane at 10 uM; assay type: cell membranes; details: in the assay text read “[3H]DPCPX” for “[125I]DPCPX”
T1 sequence (whole entry): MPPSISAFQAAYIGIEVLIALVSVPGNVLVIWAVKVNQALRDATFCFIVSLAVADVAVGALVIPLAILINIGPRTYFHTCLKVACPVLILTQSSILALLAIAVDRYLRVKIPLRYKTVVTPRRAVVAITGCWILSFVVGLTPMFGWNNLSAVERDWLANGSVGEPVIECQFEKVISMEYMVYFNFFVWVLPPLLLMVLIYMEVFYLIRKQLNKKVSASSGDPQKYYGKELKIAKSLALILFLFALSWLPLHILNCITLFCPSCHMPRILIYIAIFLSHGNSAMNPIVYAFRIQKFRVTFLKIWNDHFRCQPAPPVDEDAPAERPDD
Procedure, shortened: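 Bovine cerebral cortical membranes, [3H]DPCPX (Kd 0.3 nM). IC50 from five displacer concentrations in triplicate, Ki by Cheng-Prusoff, means of four assays. Single-point data are % inhibition of specific binding at 10 µM.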

[2] = target: T2, Adenosine receptor A3 (Homo sapiens) (UniProt P0DMS8); assay: Displacement of [125I]AB-MECA from human cloned adenosine A3 receptor expressed in CHO cells at 1 uM; assay type: cell-based
T2 sequence (whole entry): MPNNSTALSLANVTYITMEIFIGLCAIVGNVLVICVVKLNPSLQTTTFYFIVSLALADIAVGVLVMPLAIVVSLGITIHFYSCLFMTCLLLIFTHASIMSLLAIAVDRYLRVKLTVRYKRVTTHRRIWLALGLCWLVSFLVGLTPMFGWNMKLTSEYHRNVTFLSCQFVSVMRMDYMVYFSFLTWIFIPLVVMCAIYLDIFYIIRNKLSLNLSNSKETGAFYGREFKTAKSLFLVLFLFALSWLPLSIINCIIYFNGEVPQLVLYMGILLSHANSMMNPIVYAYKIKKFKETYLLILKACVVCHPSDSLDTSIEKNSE
Procedure, shortened: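 CHO cells stably expressing hA3. Displacement of [125I]AB-MECA (Kd 1.4 nM). IC50 by non-linear regression over five displacer concentrations in triplicate, converted to Ki by Cheng-Prusoff. Ki values are means of four assays. Single-point data are % inhibition of specific binding at 1 µM.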

Adenosine receptor A3 = target: T3, Adenosine receptor A3 (Homo sapiens, UniProt P0DMS8); assay: Displacement of [125I]AB-MECA from human cloned adenosine A3 receptor expressed in CHO cells; assay type: cell-based
T3 sequence (P0DMS8 whole entry): T2 sequence (whole entry)
Procedure, shortened: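 CHO cells stably expressing hA3. IC50 by non-linear regression over five displacer concentrations in triplicate, converted to Ki by Cheng-Prusoff. Ki values are means of four assays.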

Adenosine receptor A1 [3] = target: T4, Adenosine receptor A1 (Bos taurus, UniProt P28190); assay: Displacement of [3H]DPCPX from adenosine A1 receptor in bovine brain membrane
T4 sequence (P28190 whole entry): T1 sequence (whole entry)

Adenosine receptor A1 [4] = target: T5, Adenosine receptor A1 (Homo sapiens, UniProt P30542); assay: Displacement of [3H]DPCPX from human cloned adenosine A1 receptor expressed in CHO cells
T5 sequence (P30542 whole entry): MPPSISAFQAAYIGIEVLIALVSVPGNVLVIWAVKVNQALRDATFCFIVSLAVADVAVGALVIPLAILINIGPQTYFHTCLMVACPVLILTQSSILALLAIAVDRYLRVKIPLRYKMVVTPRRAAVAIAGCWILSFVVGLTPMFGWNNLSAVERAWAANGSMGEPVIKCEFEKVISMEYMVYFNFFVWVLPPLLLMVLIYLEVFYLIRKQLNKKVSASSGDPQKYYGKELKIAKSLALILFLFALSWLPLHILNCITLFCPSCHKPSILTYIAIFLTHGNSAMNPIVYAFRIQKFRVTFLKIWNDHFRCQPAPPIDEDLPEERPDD

Adenosine receptor A2a [5] = target: T6, Adenosine receptor A2a (Homo sapiens, UniProt P29274); assay: Displacement of [125I]NECA from human adenosine A2A receptor expressed in CHO cells at 10uM; assay type: cell-based; details: in the assay text read “[3H]NECA” for “[125I]NECA”
Procedure, shortened: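 hA2A stably expressed in CHO cells. Radioligand [3H]NECA (Kd 30 nM). Percentage inhibition of specific binding measured at 10 µM.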

[6] = Displacement of [3H]CGS21680 from adenosine A2A receptor in bovine brain membrane; assay type: cell membranes, Bos taurus
Adenosine receptor A2a [7] = target: T6, Adenosine receptor A2a; assay: Displacement of [3H]NECA from human cloned adenosine A2A receptor expressed in CHO cells
[8] = target: T7, Adenosine receptor A1 (Homo sapiens) (UniProt P30542); assay: Displacement of [3H]DPCPX from human cloned adenosine A1 receptor expressed in CHO cells at 10 uM
T7 sequence (whole entry): T5 sequence (P30542 whole entry)

T6 sequence (P29274 whole entry): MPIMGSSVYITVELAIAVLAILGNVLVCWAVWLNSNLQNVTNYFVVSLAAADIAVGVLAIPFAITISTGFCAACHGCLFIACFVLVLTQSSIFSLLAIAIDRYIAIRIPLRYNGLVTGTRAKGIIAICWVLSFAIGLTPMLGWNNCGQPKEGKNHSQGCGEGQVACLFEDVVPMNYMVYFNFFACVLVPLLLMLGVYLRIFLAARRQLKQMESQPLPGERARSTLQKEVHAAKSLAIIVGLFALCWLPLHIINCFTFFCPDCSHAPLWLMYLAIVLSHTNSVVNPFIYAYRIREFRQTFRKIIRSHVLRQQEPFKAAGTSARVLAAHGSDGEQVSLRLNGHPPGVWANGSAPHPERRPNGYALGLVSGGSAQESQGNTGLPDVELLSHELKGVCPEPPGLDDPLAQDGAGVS

SMILES	Activity (Bos taurus) [%]	Activity [1] [%]	Activity [2] [%]	Ki (Adenosine receptor A3) [nM]	Ki (Adenosine receptor A1 [3]) [nM]	Ki (Adenosine receptor A1 [4]) [nM]	Activity (Adenosine receptor A2a [5]) [%]	Ki [6] [nM]	Ki (Adenosine receptor A2a [7]) [nM]	Activity [8] [%]
O=C(Nc1nc2c([N+](=O)[O-])cccc2n2c(=O)n(-c3ccccc3)nc12)c1ccncc1	22	37.5	0	–	–	–	–	–	–	–
O=c1n(-c2ccccc2)nc2c(NS(=O)(=O)c3ccccc3)nc3c([N+](=O)[O-])cccc3n12	25	–	–	100	210	–	–	–	–	–
COc1ccc(-n2nc3c(NC(=O)NCc4ccccc4)nc4ccccc4n3c2=O)cc1	12	–	–	65	20.8	4220	23	–	–	–
COc1ccc(-n2nc3c(N(S(C)(=O)=O)S(C)(=O)=O)nc4ccccc4n3c2=O)cc1	17	6.2	–	387	–	–	–	–	–	–
COC(=O)c1ccc(C(=O)Nc2nc3ccccc3n3c(=O)n(-c4ccccc4)nc23)cc1	36	–	41	–	106	–	–	–	–	–
O=C(Nc1nc2ccccc2n2c(=O)n(-c3ccccc3)nc12)c1ccccc1	53	–	–	–	–	–	–	–	–	–
CCCn1c(=O)c2[nH]c(C3CCCC3)nc2n(CCC)c1=O [1,3-DIPROPYL-8-CYCLOPENTYLXANTHINE [DPCPX]]	–	–	–	–	–	–	–	337	–	–
COC(=O)c1ccc(C(=O)Nc2nc3ccccc3n3c(=O)n(-c4ccc(OC)cc4)nc23)cc1	41	30.5	–	1370	–	–	–	–	–	–
O=C(NCc1ccccc1)Nc1nc2ccccc2n2c(=O)n(-c3ccccc3)nc12	–	–	–	83.5	4.1	12.3	–	173	158	–
O=C(NC(=O)c1ccccc1)Nc1nc2ccccc2n2c(=O)n(-c3ccccc3)nc12	–	–	–	1300	101	–	–	379	–	–
O=C(Nc1nc2ccccc2n2c(=O)n(-c3ccccc3)nc12)c1ccncc1	–	–	–	6.1	57	2380	–	812	188	–
COc1ccc(-n2nc3c(NS(=O)(=O)c4ccccc4)nc4ccccc4n3c2=O)cc1	16	–	–	2.2	4700	2700	23	–	–	–
O=C(NCc1ccccc1)Nc1nc2c([N+](=O)[O-])cccc2n2c(=O)n(-c3ccccc3)nc12	46.5	–	–	63	4.6	–	20	–	–	4
COc1ccc(-n2nc3c(NS(C)(=O)=O)nc4ccccc4n3c2=O)cc1	0	6	–	493	–	–	–	–	–	–
COc1ccc(-n2nc3c(NC(=O)c4ccncc4)nc4ccccc4n3c2=O)cc1	44	–	–	68	236	779	–	–	397	–
O=c1n(-c2ccccc2)nc2c(OCc3ccccc3)nc3ccccc3n12	19	–	–	21	55	–	10	–	–	46
CS(=O)(=O)Nc1nc2c([N+](=O)[O-])cccc2n2c(=O)n(-c3ccccc3)nc12	25	–	37	–	2840	–	–	–	–	–
O=C(Nc1cccc(I)c1)Nc1nc2ccccc2n2c(=O)n(-c3ccccc3)nc12	–	–	–	953	359	–	–	1800	–	–
O=c1n(-c2ccccc2)nc2c(NS(=O)(=O)c3ccccc3)nc3ccccc3n12	35	–	–	32.2	157	–	27	–	–	0
O=C(Nc1nc2ccccc2n2c(=O)n(-c3ccccc3)nc12)c1cccc(I)c1	35	–	36	–	473	–	–	–	–	–
COc1ccc(-n2nc3c(OCc4ccccc4)nc4ccccc4n3c2=O)cc1	41	53	–	6.4	–	–	4	–	–	54
CS(=O)(=O)Nc1nc2ccccc2n2c(=O)n(-c3ccccc3)nc12	32	–	–	1430	164	–	–	–	–	–
